# In paper PMC4636097 (Drug Design, Development and Therapy, 2015):
# What was measured:
# [1] = test system: pooled HLMs (human liver microsomes); assay: Kinetics of OMT metabolism; format: in vitro ADME; conditions: pooled HLM, formation of MT, biphasic metabolism equation
# [2] = test system: pooled HIMs (human intestinal microsomes); assay: Kinetics of OMT metabolism; format: in vitro ADME; conditions: pooled HIM, formation of MT, biphasic metabolism equation
# [3] = target: cDNA-expressed human CYP3A4 (Homo sapiens, UniProt P08684); assay: Metabolism of OMT in recombinant human CYP enzymes: CYP3A4; format: in vitro ADME; conditions: OMT 50 μM, 0.08 mg/mL enzyme, NADPH-regenerating system, 37°C, 1.5 hours
# cDNA-expressed human CYP3A4, sequence (P08684 whole entry, canonical isoform): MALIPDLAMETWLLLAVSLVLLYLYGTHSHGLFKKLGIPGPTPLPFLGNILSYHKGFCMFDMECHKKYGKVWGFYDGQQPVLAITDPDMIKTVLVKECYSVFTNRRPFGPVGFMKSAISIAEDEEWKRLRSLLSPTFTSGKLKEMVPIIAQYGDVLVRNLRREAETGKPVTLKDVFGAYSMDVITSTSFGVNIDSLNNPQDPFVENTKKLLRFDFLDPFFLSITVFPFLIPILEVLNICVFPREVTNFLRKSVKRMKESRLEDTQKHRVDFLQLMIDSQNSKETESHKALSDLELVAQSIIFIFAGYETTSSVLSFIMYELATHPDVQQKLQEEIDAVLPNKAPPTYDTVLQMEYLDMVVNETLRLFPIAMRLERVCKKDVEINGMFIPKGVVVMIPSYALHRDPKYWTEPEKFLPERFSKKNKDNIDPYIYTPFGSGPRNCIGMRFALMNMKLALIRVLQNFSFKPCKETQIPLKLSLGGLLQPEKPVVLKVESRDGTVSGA
# [4] = test system: other cDNA-expressed CYP enzymes (CYP1A1, CYP1A2, CYP1B1, CYP2A6, CYP2B6, CYP2C8, CYP2C19, CYP2D6, CYP2E1, CYP3A5); assay: Metabolism of OMT in recombinant human CYP enzymes: other isoforms; format: in vitro ADME; conditions: OMT 50 μM, 0.08 mg/mL enzyme, NADPH-regenerating system, 37°C, 1.5 hours
# [5] = test system: HLMs; assay: Effects of different oxygen contents on the metabolism of OMT in HLMs; format: in vitro ADME, human; conditions: OMT 50 μM, enzyme inactivated in boiled water for 2 h, ventilation for 30 s
# [6] = test system: HLMs; assay: Identification of OMT metabolite in HLMs; format: in vitro ADME, human; conditions: HLMs and NADPH, 37°C, 1.5 hours; metabolite identified as MT
# How it was run: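 Test compound at 50, 100 or 200 μM with pooled human liver microsomes (0.1 mg/mL) in 50 mM KPI pH 7.4 and a glucose-6-phosphate/MgCl2/G6P dehydrogenase system, started with NADP. Controls lacked NADP. Run at 37°C for 1.5 h with shaking, then CH2Cl2 extraction. UPLC and Q-TOF MS (positive ESI); metabolite assigned by chromatographic behaviour and MS fragmentation. Triplicate.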
# [7] = oral administration; cited from earlier work
smiles,measurement,setting,value
"O=C1CCC[C@@H]2[C@H]3CCC[N+]4([O-])CCC[C@@H](CN12)[C@@H]34 (stereo partly shown) [OMT, Oxymatrine]",Vmax,[1],1.49 ± 0.24 nmol/min/mg
same,Vmax,[2],0.46 ± 0.05 nmol/min/mg
same,formation of MT by CYP3A4,[3],contributed greatly to the formation of MT
same,formation of MT by other cDNA-expressed CYP enzymes,[4],only a small amount of MT could be detected
same,metabolites in the inactivated enzyme test,[5],no metabolites were observed
same,metabolites found in HLMs,[6],only one metabolite was found in HLMs
same,oral absolute bioavailability,[7],6.79%
